ChEMBL document CHEMBL1152542, “Synthesis of pentopyranosyl-containing thiodisaccharides. Inhibitory activity against beta-glycosidases” (Bioorg Med Chem, 2009)
Activity calls are given as the source filed them. The rule behind the calls is not given here.

Assays:
[1] = target: T1, Exo-1,4-beta-xylosidase xlnD (Aspergillus niger) (UniProt O00089); experiment: Inhibition of Aspergillus niger beta-xylosidase at 15 mM after 15 mins by visible absorption spectroscopy
T1 sequence (whole entry): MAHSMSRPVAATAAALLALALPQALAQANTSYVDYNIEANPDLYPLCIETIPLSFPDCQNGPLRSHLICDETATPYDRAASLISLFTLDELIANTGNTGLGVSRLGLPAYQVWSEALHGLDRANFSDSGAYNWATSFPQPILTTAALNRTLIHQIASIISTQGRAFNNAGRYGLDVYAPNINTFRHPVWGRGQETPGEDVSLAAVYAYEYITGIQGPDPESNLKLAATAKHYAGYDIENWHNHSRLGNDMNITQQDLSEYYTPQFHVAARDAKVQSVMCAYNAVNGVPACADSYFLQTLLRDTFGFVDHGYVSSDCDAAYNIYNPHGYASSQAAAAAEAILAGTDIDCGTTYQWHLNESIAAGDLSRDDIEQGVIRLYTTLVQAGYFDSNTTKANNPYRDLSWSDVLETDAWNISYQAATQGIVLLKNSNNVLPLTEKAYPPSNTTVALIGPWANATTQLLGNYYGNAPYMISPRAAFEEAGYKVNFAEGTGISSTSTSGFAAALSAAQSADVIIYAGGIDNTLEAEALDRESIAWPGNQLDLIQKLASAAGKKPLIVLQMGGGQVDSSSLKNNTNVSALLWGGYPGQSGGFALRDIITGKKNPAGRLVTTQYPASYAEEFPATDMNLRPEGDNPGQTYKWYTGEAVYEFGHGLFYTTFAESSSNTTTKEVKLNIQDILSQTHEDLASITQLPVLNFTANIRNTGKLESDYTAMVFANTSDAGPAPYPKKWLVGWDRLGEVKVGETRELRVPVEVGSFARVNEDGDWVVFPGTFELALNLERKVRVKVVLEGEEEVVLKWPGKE
Outline: (§1)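 A. niger β-xylosidase (0.04 U) was incubated with p-nitrophenyl β-D-xylopyranoside (0.5–10.0 mM) in 50 mM sodium acetate, pH 5.0, with or without inhibitor (2.0–10.0 or 5.0–15.0 mM) for 15 min at 25 °C. The reaction was stopped with 0.2 M sodium borate, pH 10.0, and absorbance was read at 400 nm.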

Prunus dulcis = experiment: Inhibition of almond beta-glucosidase at 4 to 6 mM after 15 mins by visible absorption spectroscopy
Outline: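 Almond β-glucosidase (2.0 mU) was incubated with p-nitrophenyl β-D-glucopyranoside (0.5–10.0 mM) in 50 mM sodium acetate, pH 5.6, with or without inhibitor (4.0–6.0 mM) for 15 min at 37 °C. The reaction was stopped with sodium borate, pH 10.0, and absorbance was read at 400 nm.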

Beta-galactosidase = Beta-galactosidase (Escherichia coli, UniProt Q8VNN2); experiment: Inhibition of Escherichia coli beta-galactosidase by Lineweaver-Burke plot analysis
Sequence of Beta-galactosidase (Q8VNN2 whole entry): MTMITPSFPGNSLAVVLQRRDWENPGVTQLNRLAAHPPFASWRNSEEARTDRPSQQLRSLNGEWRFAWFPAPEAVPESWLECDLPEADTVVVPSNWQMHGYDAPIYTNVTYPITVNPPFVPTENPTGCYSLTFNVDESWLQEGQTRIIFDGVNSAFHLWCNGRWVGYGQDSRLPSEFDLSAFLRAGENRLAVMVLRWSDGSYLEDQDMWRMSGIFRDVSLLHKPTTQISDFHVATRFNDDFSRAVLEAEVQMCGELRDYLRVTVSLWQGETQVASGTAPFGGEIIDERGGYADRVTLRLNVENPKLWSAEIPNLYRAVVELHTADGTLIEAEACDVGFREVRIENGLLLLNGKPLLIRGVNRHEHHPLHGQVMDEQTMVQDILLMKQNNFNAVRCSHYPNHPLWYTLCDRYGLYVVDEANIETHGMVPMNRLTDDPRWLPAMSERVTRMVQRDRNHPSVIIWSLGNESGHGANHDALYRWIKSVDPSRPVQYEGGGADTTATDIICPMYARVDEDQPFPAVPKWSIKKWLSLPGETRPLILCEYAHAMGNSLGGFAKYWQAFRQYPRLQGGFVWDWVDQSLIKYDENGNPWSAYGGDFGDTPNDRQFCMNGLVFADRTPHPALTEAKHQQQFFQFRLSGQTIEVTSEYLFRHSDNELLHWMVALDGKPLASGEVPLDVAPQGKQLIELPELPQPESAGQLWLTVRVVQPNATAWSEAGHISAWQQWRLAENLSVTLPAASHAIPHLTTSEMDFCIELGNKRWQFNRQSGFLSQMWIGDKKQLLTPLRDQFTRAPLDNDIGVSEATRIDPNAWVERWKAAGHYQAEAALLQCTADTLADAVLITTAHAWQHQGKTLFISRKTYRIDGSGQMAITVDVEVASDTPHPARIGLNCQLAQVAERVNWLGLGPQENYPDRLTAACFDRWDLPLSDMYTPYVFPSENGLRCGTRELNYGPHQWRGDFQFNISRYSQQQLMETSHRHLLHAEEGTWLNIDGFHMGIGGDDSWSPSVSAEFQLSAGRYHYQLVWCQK
Outline: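 Kinetics of E. coli β-galactosidase with o-nitrophenyl β-D-galactopyranoside (0.2–5.0 mM) in 100 mM sodium phosphate, pH 7.3, with 1.2 mM MgCl₂ and 100 mM 2-mercaptoethanol, 10 min at 37 °C, borate quench, absorbance at 410 nm. Inhibitor was tested at 0, 0.40, 0.80 and 1.20 mM, and data were analysed by Lineweaver–Burk double-reciprocal plot.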

[2] = target: Beta-galactosidase (Escherichia coli) (UniProt Q8VNN2); experiment: Inhibition of Escherichia coli beta-galactosidase assessed as formation of o-nitrophenol at 0.6 to 4 mM after 10 mins by visible absorption spectroscopy
Sequence of Beta-galactosidase (Escherichia coli) (Q8VNN2 whole entry, looked up): as the sequence (Q8VNN2 whole entry) above

[3] = target: Beta-galactosidase (Escherichia coli) (UniProt Q8VNN2); experiment: Inhibition of Escherichia coli beta-galactosidase assessed as formation of o-nitrophenol at 0.4 to 1.2 mM after 10 mins by visible absorption spectroscopy
Outline: (§2)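 E. coli β-galactosidase (0.3 U) was incubated with o-nitrophenyl β-D-galactopyranoside (0.2–5.0 mM) in 100 mM sodium phosphate, pH 7.3, containing 1.2 mM MgCl₂ and 100 mM 2-mercaptoethanol, with or without inhibitor, for 10 min at 37 °C. The reaction was quenched with 0.2 M sodium borate, pH 10.0, and released o-nitrophenol was read at 410 nm.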

[4] = target: T1, Exo-1,4-beta-xylosidase xlnD (Aspergillus niger); experiment: Inhibition of Aspergillus niger beta-xylosidase at 10 mM after 15 mins by visible absorption spectroscopy; outline: as §1
[5] = target: Beta-galactosidase (Escherichia coli) (UniProt Q8VNN2); experiment: Inhibition of Escherichia coli beta-galactosidase assessed as formation of o-nitrophenol at 0.01 to 0.05 mM after 10 mins by visible absorption spectroscopy; outline: as §2

inhibition [1]	inhibition (Prunus dulcis)	Ki (Beta-galactosidase) [µM]	inhibition [2]	Activity [3]	inhibition [4]	Activity [5]	SMILES
inactive	inactive	160	inactive				CC(C)O[C@H]1O[C@H](CO)[C@H](S[C@@H]2OC[C@@H](O)[C@H](O)[C@H]2O)C[C@H]1O
		800		Active			OC[C@H]1O[C@@H](S[C@@H]2CO[C@@H](OCc3ccccc3)[C@H](O)C2)[C@H](O)[C@@H](O)[C@H]1O
	inactive	120	inactive		inactive		CC(C)O[C@H]1O[C@H](CO)[C@H](S[C@@H]2OC[C@@H](O)[C@H](O)[C@H]2O)C[C@@H]1O
		32				Active	OC[C@H]1O[C@@H](S[C@@H]2CO[C@@H](OCc3ccccc3)[C@@H](O)C2)[C@H](O)[C@@H](O)[C@H]1O
